The results in this text go back to PubChem BioAssay AID623918 (The Scripps Research Institute Molecular Screening Center, 2012).

Some results are limits rather than exact numbers.

The subject of the experiment is E. coli V66 Hfr conjugation, recombinant frequency by colony plating. The experiment in a line: reduction of Hfr conjugational recombinant frequency – colony formation, V66 E. coli, provider lab, counter-screen for AddAB inhibitor project, late-stage follow-up (AID 623918). A digest of the protocol: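 System: E. coli conjugation, F- recipient cells mated with Hfr donor cells. Compound: 5 doses, 0.03–100 µM. Incubation: 1 h recipient growth, 30 min mating, 1.5 h compound exposure. Detection: colony counting after differential plating for His+ StrR recombinants, viability on non-selective plates.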
For the compound `CCn1cc(C(=O)O)c(=O)c2cnc(N3CCN(C(=S)Nc4cccc(C(F)(F)F)c4)CC3)nc21`, the IC50 was 100 nM.

With `O=C(Nc1ncccn1)c1ccc([N+](=O)[O-])o1`, the half-inhibitory concentration (IC50) is 30 nM.

Turning to `C=CCn1c(Sc2ncc([N+](=O)[O-])s2)n[nH]c1=O`, the IC50 was < 1000 nM.

On to `O=C(NCc1cccnc1)c1ccc([N+](=O)[O-])o1`, for which the 50% inhibitory concentration (IC50) was < 100 nM.

With `CCn1cc(C(=O)O)c(=O)c2cnc(N3CCN(C(=S)Nc4ccccc4C(F)(F)F)CC3)nc21`, the IC50 was < 1000 nM.

As for `CCn1cc(C(=O)O)c(=O)c2cc(F)c(N3CCN(C(=S)Nc4cccc(C(F)(F)F)c4)CC3)cc21`, the IC50 was < 1000 nM.

For the compound `CCn1cc(C(=O)O)c(=O)c2cnc(N3CCNCC3)nc21`, the IC50 is < 100 nM.
